In PubChem BioAssay AID624022 (Broad Institute, 2012):

Biological target: Scavenger receptor class B member 1 (Mus musculus) (UniProt Q61009)
Test: inhibitors of SR-BI-mediated HDL cholesteryl ester uptake, dose response, orthogonal assay for SR-BI HDL uptake inhibitor project, cell-based, wild-type CHO mSR-BI, scintillation, powder samples (AID 624022)
Conditions: CHO mSR-BI cells, [3H]CE-HDL uptake
Procedure, shortened: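 Signal: scintillation counting. Assay system: LDL receptor-deficient CHO cells overexpressing mouse SR-BI. Reagent: HDL labeled with [3H]cholesteryl ester. Times: 1 h pretreatment plus 2 h uptake at 37 °C.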

Sequence of Scavenger receptor class B member 1 (Mus musculus) (Q61009 whole entry, looked up): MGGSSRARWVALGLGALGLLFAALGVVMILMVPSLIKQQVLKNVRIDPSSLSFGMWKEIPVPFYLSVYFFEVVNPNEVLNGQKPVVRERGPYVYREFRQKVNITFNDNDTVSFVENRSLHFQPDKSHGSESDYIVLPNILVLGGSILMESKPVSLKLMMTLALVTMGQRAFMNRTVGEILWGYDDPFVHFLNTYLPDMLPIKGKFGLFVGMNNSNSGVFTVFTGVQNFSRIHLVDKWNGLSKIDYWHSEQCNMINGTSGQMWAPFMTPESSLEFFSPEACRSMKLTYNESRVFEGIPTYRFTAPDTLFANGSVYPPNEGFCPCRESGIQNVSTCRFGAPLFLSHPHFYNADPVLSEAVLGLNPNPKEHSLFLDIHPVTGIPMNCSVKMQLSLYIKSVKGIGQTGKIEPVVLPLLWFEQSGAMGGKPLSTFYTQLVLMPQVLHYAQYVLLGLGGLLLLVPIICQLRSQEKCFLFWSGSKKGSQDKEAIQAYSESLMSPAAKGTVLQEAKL

IC50: 500 nM
SMILES: CC(C)NC(=O)Nc1ccc2c(c1)C(=O)N([C@H](C)CO)C[C@@H](C)[C@H](CN(C)S(=O)(=O)c1ccc(Cl)cc1)O2
